Data: ChEMBL document CHEMBL1125607, “Novel gonadotropin-releasing hormone antagonists: peptides incorporating modified N omega-cyanoguanidino moieties” (J Med Chem, 1991)
≈ marks a conversion by molar mass, not a printed value. Calls of active or inactive are those of the source. No cut-off for these calls is given here.

Assays:
Rattus norvegicus [1] = assay: Potency (5 mg/rat) using anti-ovulatory assay, expressed as rat ovulating/total number of treated rats measured after sc administration; 0/7; assay type: functional, organism-based
Rattus norvegicus [2] = assay: Potency (2.5 mg/rat) using anti-ovulatory assay, expressed as rat ovulating/total number of treated rats measured after sc administration; 7/7; assay type: functional, organism-based
[3] = target: T1, Gonadotropin-releasing hormone receptor (Rattus norvegicus, UniProt P30969); assay: In vitro binding affinity of Gonadotropin-releasing hormone antagonist was measured in rat pituitary cell membranes; design: species or system Pituitary gland cell, Membrane
T1 sequence (P30969 whole entry): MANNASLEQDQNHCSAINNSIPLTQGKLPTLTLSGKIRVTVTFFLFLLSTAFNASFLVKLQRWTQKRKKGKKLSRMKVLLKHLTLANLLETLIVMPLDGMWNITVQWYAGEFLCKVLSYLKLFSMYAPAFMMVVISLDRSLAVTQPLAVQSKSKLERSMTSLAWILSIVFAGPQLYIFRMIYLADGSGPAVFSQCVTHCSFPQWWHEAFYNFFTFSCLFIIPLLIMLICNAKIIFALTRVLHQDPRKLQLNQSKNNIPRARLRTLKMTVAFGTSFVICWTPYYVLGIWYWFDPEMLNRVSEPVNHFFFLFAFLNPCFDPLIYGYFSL
Method in brief: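 Displacement binding on pituitary cell membranes with [DAla6,NMe-Leu7,Pro9-NHEt]GnRH as standard; analogue KD values calculated from potencies relative to that standard derived from displacement data.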

Rattus norvegicus [4] = assay: Potency (2.5 mg/rat) using anti-ovulatory assay, expressed as rat ovulating/total number of treated rats measured after sc administration; 0/8; assay type: functional, organism-based
[5] = target: Gonadotropin-releasing hormone receptor (Rattus norvegicus) (UniProt P30969); assay: Antagonist potency at GnRH receptor relative to a standard ([Ac-delta3Pro, DFpa2, DTrp3,6]GnRH).
Rattus norvegicus [6] = assay: Potency (1 mg/rat) using anti-ovulatory assay, expressed as rat ovulating/total number of treated rats measured after sc administration; 5/8; assay type: functional, organism-based
Rattus norvegicus [7] = assay: Potency (2.5 mg/rat) using anti-ovulatory assay, expressed as rat ovulating/total number of treated rats measured after sc administration; 5/9; assay type: functional, organism-based
Rattus norvegicus [8] = assay: Potency (2.5 mg/rat) using anti-ovulatory assay, expressed as rat ovulating/total number of treated rats measured after sc administration; 2/9; assay type: functional, organism-based
Rattus norvegicus [9] = assay: Potency (10 mg/rat) using anti-ovulatory assay, expressed as rat ovulating/total number of treated rats measured after sc administration; 4/4; assay type: functional, organism-based
Rattus norvegicus [10] = assay: Potency (2.5 mg/rat) using anti-ovulatory assay, expressed as rat ovulating/total number of treated rats measured after sc administration; 5/6; assay type: functional, organism-based
Rattus norvegicus [11] = species: Rattus norvegicus; assay: In vitro histamine release by rat mast cells.; details: read-out: ED50 (the source's name)
Rattus norvegicus [12] = assay: Potency (5 mg/rat) using anti-ovulatory assay, expressed as rat ovulating/total number of treated rats measured after sc administration; 1/6; assay type: functional, organism-based
Rattus norvegicus [13] = assay: Potency (2.5 mg/rat) using anti-ovulatory assay, expressed as rat ovulating/total number of treated rats measured after sc administration; 1/8; assay type: functional, organism-based
Rattus norvegicus [14] = assay: Potency (1 mg/rat) using anti-ovulatory assay, expressed as rat ovulating/total number of treated rats measured after sc administration; 6/6; assay type: functional, organism-based
Rattus norvegicus [15] = assay: Potency (10 mg/rat) using anti-ovulatory assay, expressed as rat ovulating/total number of treated rats measured after sc administration; 0/6; assay type: functional, organism-based
Rattus norvegicus [16] = assay: Potency (5 mg/rat) using anti-ovulatory assay, expressed as rat ovulating/total number of treated rats measured after sc administration; 2/5; assay type: functional, organism-based
Rattus norvegicus [17] = assay: Potency (1 mg/rat) using anti-ovulatory assay, expressed as rat ovulating/total number of treated rats measured after sc administration; 2/8; assay type: functional, organism-based
Rattus norvegicus [18] = assay: Potency (0.5 mg/rat) using anti-ovulatory assay, expressed as rat ovulating/total number of treated rats measured after sc administration; 7/7; assay type: functional, organism-based
Rattus norvegicus [19] = assay: Potency (2.5 mg/rat) using anti-ovulatory assay, expressed as rat ovulating/total number of treated rats measured after sc administration; 7/9; assay type: functional, organism-based

Compound: CCCC/N=C(/NCCCC[C@H](NC(=O)[C@H](CC(C)C)NC(=O)[C@@H](CCCCNC(=O)c1cccnc1)NC(=O)[C@H](CCCCNC(=O)c1cccnc1)NC(=O)[C@H](CO)NC(=O)[C@H](Cc1c[nH]c2ccccc12)NC(=O)[C@H](Cc1c[nH]cn1)NC(=O)[C@@H]1CCC(=O)N1)C(=O)N1CCC[C@H]1C(=O)N[C@H](C)C(N)=O)NC(N)=O
- Activity (Rattus norvegicus [1]): Active
- Activity (Rattus norvegicus [2]): inactive
- Kd [3]: 0.11 nM

Compound: CCCC/N=C(\NC#N)NCCC[C@H](NC(=O)[C@H](CO)NC(=O)[C@H](Cc1c[nH]c2ccccc12)NC(=O)[C@H](Cc1c[nH]cn1)NC(=O)[C@@H]1CCC(=O)N1)C(=O)N[C@H](CCCN/C(=N/CCCC)NC#N)C(=O)N[C@@H](CC(C)C)C(=O)N[C@@H](CCCCNC(C)C)C(=O)N1CCC[C@H]1C(=O)N[C@H](C)C(N)=O
- Activity (Rattus norvegicus [4]): Active
- Relative potency [5]: 1
- Kd [3]: 2.1 nM
- Activity (Rattus norvegicus [6]): Weak activity

Compound: CCCC/N=C(\NC#N)NCCCC[C@H](NC(=O)[C@H](Cc1c[nH]cn1)NC(=O)[C@@H]1CCC(=O)N1)C(=O)N[C@@H](CO)C(=O)N[C@@H](Cc1ccc(O)cc1)C(=O)N[C@H](CCCCN/C(=N/CCCC)NC#N)C(=O)N[C@@H](CC(C)C)C(=O)N[C@@H](CCCCNC(C)C)C(=O)N1CCC[C@H]1C(=O)N[C@H](C)C(N)=O
- Activity (Rattus norvegicus [7]): Weak activity
- Relative potency [5]: 1.4

Compound: CC(C)C[C@H](NC(=O)[C@@H](CCC/N=C(\NC#N)NCc1ccccn1)NC(=O)[C@H](CCC/N=C(\NC#N)NCc1ccccn1)NC(=O)[C@H](CO)NC(=O)[C@H](Cc1c[nH]c2ccccc12)NC(=O)[C@H](Cc1c[nH]cn1)NC(=O)[C@@H]1CCC(=O)N1)C(=O)N[C@@H](CCCCNC(C)C)C(=O)N1CCC[C@H]1C(=O)N[C@H](C)C(N)=O
- Relative potency [5]: 0.9
- Kd [3]: 0.41 nM
- Activity (Rattus norvegicus [8]): Active

Compound: CC(C)C[C@H](NC(=O)[C@@H](Cc1cccnc1)NC(=O)[C@H](Cc1ccc(O)cc1)NC(=O)[C@H](CO)NC(=O)[C@H](Cc1ccc(Nc2n[nH]c(N)n2)cc1)NC(=O)[C@H](Cc1c[nH]cn1)NC(=O)[C@@H]1CCC(=O)N1)C(=O)N[C@@H](CCCCNC(C)C)C(=O)N1CCC[C@H]1C(=O)N[C@H](C)C(N)=O
- Activity (Rattus norvegicus [9]): inactive
- Relative potency [5]: 0.06

Compound: CCCC/N=C(\NC#N)NCCCC[C@H](NC(=O)[C@H](CC(C)C)NC(=O)[C@@H](CCCN=C(N)N)NC(=O)[C@H](Cc1ccc(O)cc1)NC(=O)[C@H](CO)NC(=O)[C@@H](Cc1cccnc1)NC(=O)[C@H](Cc1c[nH]cn1)NC(=O)[C@@H]1CCC(=O)N1)C(=O)N1CCC[C@H]1C(=O)N[C@H](C)C(N)=O
- Activity (Rattus norvegicus [10]): inactive
- Relative potency [5]: 1.2
- Kd ([3]; pituitary gland cell): 1 nM
- EC50 (Rattus norvegicus [11]): 3.5 µg/mL (≈ 2.59 µM)
- Activity (Rattus norvegicus [12]): Active

Compound: CC(C)C[C@H](NC(=O)[C@@H](CCCCNc1n[nH]c(N)n1)NC(=O)[C@H](Cc1ccc(O)cc1)NC(=O)[C@H](CO)NC(=O)[C@H](CCCCNc1n[nH]c(N)n1)NC(=O)[C@H](Cc1c[nH]cn1)NC(=O)[C@@H]1CCC(=O)N1)C(=O)N[C@@H](CCCCNC(C)C)C(=O)N1CCC[C@H]1C(=O)N[C@H](C)C(N)=O
- Activity (Rattus norvegicus [13]): Active
- Relative potency [5]: 0.6
- Activity (Rattus norvegicus [14]): inactive

Compound: CC(C)C[C@H](NC(=O)[C@@H](CCCN=C(N)N)NC(=O)[C@H](Cc1ccc(O)cc1)NC(=O)[C@H](CO)NC(=O)[C@@H](CCCCNc1n[nH]c(N)n1)NC(=O)[C@H](Cc1c[nH]cn1)NC(=O)[C@@H]1CCC(=O)N1)C(=O)N[C@@H](CCCCNC(C)C)C(=O)N1CCC[C@H]1C(=O)N[C@H](C)C(N)=O
- Activity (Rattus norvegicus [15]): Active
- Activity (Rattus norvegicus [16]): Weak activity
- Relative potency [5]: 0.3
- EC50 (Rattus norvegicus [11]): 9.5 µg/mL (≈ 7.12 µM)

Compound: CCCC/N=C(\NC#N)NCCCC[C@@H](NC(=O)[C@H](Cc1c[nH]cn1)NC(=O)[C@@H]1CCC(=O)N1)C(=O)N[C@@H](CO)C(=O)N[C@@H](Cc1ccc(O)cc1)C(=O)N[C@H](CCCN=C(N)N)C(=O)N[C@@H](CC(C)C)C(=O)N[C@@H](CCCCNC(C)C)C(=O)N1CCC[C@H]1C(=O)N[C@H](C)C(N)=O
- Activity (Rattus norvegicus [17]): Active
- Activity (Rattus norvegicus [18]): inactive
- Relative potency [5]: 1.4
- Kd [3]: 1.2 nM
- EC50 (Rattus norvegicus [11]): 6 µg/mL (≈ 4.36 µM)

Compound: CC(C)C[C@H](NC(=O)[C@@H](CCCC/N=C(\NC#N)NC1CCCCC1)NC(=O)[C@H](CCCC/N=C(\NC#N)NC1CCCCC1)NC(=O)[C@H](CO)NC(=O)[C@H](Cc1c[nH]c2ccccc12)NC(=O)[C@H](Cc1c[nH]cn1)NC(=O)[C@@H]1CCC(=O)N1)C(=O)N[C@@H](CCCCNC(C)C)C(=O)N1CCC[C@H]1C(=O)N[C@H](C)C(N)=O
- Relative potency [5]: 0.42
- Activity (Rattus norvegicus [19]): inactive
